Measurements: ChEMBL document CHEMBL3612059, “Synthesis of 1,2-benzisoxazole tethered 1,2,3-triazoles that exhibit anticancer activity in acute myeloid leukemia cell lines by inhibiting histone deacetylases, and inducing p21 and tubulin acetylation” (Bioorg Med Chem, 2015)
Active and inactive are the calls of the source. The rule behind the calls is not given here.

Experiments:
MOLM-14 [1] = experiment: Induction of apoptosis in human MOLM14 cells assessed as late apoptotic cells at 5 uM after 72 hrs by Annexin V-FITC/propidium iodide staining-based flow cytometric analysis (reference value: 2%); type: functional
Outline: (§1)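 100,000 cells per well treated with 2.5, 5.0 or 10 μM for 72 h. Washed in ice-cold Ca/Mg-free PBS, resuspended in 100 μl binding buffer, stained with 5 μl PI plus 3 μl annexin V-FITC for 15 min in the dark, then read immediately by flow cytometry. Quadrants scored as live, early apoptotic, late apoptotic and necrotic.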

MOLM-14 [2] = experiment: Induction of apoptosis in human MOLM14 cells assessed as late apoptotic cells at 10 uM after 72 hrs by Annexin V-FITC/propidium iodide staining-based flow cytometric analysis (reference value: 2%); type: functional; outline: as §1
MV4-11 [3] = experiment: Induction of apoptosis in human MV4-11 cells assessed as early apoptotic cells at 2.5 uM after 72 hrs by Annexin V-FITC/propidium iodide staining-based flow cytometric analysis (reference value: 7%); type: functional; outline: as §1
MOLM-14 [4] = experiment: Induction of apoptosis in human MOLM14 cells after 72 hrs by Annexin V-FITC/propidium iodide staining-based flow cytometric analysis; type: functional, cell-based; outline: as §1
[5] = molecular target: T1, Protein deacetylase HDAC6 (Homo sapiens) (UniProt Q9UBN7); experiment: Inhibition of HDAC6 in human MOLM14 cells assessed as increase in acetylation of tubulin at lysine 40 by Western blot analysis; type: cell-based; conditions: MOLM-14
T1 sequence (whole entry): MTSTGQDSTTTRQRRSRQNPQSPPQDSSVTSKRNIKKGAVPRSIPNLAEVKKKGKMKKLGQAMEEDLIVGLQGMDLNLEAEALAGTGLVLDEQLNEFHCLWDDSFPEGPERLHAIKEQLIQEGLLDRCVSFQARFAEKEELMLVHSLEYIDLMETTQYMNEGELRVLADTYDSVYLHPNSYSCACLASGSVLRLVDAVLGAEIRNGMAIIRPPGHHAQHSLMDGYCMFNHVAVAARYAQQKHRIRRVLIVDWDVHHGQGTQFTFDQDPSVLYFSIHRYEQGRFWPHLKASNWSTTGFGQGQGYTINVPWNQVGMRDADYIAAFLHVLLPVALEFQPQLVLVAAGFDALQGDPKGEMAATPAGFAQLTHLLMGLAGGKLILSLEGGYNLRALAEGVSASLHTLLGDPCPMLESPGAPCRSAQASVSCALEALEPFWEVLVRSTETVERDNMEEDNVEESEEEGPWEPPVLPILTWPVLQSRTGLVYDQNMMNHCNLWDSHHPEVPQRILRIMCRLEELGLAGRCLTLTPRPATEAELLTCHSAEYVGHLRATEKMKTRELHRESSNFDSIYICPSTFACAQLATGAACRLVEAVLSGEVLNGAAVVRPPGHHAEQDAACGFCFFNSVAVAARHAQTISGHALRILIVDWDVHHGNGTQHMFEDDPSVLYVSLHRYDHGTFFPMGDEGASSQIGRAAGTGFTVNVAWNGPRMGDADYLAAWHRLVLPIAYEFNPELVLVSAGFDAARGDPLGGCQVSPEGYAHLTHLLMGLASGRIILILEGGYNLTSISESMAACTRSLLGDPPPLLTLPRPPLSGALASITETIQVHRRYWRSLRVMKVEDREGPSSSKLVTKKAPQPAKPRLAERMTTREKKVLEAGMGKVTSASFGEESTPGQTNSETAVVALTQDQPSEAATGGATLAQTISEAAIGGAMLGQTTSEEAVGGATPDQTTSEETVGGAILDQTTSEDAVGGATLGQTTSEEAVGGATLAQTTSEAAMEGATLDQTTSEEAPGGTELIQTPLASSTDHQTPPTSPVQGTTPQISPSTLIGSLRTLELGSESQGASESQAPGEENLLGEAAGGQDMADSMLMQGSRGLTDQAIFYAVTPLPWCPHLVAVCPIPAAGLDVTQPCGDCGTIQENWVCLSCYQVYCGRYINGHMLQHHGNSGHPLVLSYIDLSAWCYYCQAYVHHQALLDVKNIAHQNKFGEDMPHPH

MV4-11 [6] = experiment: Cytotoxicity against human MV4-11 cells assessed as cell viability after 24 to 96 hrs by MTT assay; type: functional, cell-based
Outline: (§2)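 AML cells kept in RPMI with 10 % FBS and 1 % penicillin-streptomycin at 37 °C, 5 % CO₂, mycoplasma-screened. Seeded at 8,000 cells/well across a range of concentrations and read at several times up to 96 h. MTT added to 0.5 mg/ml final for 3 h at 37 °C, formazan dissolved in SDS-HCl, absorbance read at 570 nm. IC50 taken from the dose-response curves.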

MOLM-14 [7] = experiment: Cytotoxicity against human MOLM14 cells assessed as cell viability measured at 96 hrs by MTT assay; type: functional, cell-based; conditions: MOLM-14, 96 h; outline: as §2
MV4-11 [8] = experiment: Cytotoxicity against human MV4-11 cells assessed as cell viability measured at 96 hrs by MTT assay; type: functional, cell-based; conditions: MV4-11, 96 h; outline: as §2
[9] = Cytotoxicity against C57BL/6 mouse bone marrow cells assessed as cell viability at 5 to 10 uM measured up to 72 hrs by MTT assay; type: cell-based
Outline: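 Total bone marrow from C57BL/6 mice cultured in IMDM with 20 % FBS, 10 ng/ml mouse IL-3, 10 ng/ml IL-6 and 50 ng/ml SCF. Exposed to 5 or 10 μM for up to 72 h. MTT added to 0.5 mg/ml for 3 h at 37 °C, formazan dissolved in SDS-HCl, A570 read. Three independent experiments, quadruplicate wells, mean ± SD.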

MV4-11 [10] = experiment: Cell cycle arrest in human MV4-11 cells assessed as accumulation at sub-G1 phase after 72 hrs by propidium iodide staining-based flow cytometric analysis; type: functional
Outline: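 Cells in RPMI with 10 % FBS at 37 °C, 5 % CO₂; treated up to 72 h, washed in cold PBS, fixed in -20 °C-precooled 70 % ethanol at 4 °C. Stained with 50 µg/ml PI, 1 % Triton X-100 and 20 µg/ml RNase A in PBS, 30 min, 37 °C, dark. Cell-cycle phases read by flow cytometry; three independent experiments, mean ± SD.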

MOLM-13 (Homo sapiens) [11] = experiment: Cytotoxicity against human MOLM13 cells assessed as cell viability at 0.25 to 5 uM by MTT assay
MOLM-13 (Homo sapiens) [12] = experiment: Induction of apoptosis in human MOLM13 cells after 72 hrs by Annexin V-FITC/propidium iodide staining-based flow cytometric analysis
MOLM-13 (Homo sapiens) [13] = experiment: Cell cycle arrest in human MOLM13 cells assessed as accumulation at G2/M phase after 72 hrs by propidium iodide staining-based flow cytometric analysis
MOLM-13 (Homo sapiens) [14] = experiment: Induction of apoptosis in human MOLM13 cells assessed as late apoptotic cells at 2.5 uM after 72 hrs by Annexin V-FITC/propidium iodide staining-based flow cytometric analysis (reference value: 7%)

Which Activity (MOLM-14 [1]) does the source give for `c1ccc(Oc2ccc(-c3cn(-c4noc5ccccc45)nn3)cc2)cc1` here?
The Activity was 28%.

What about the Activity (MOLM-14 [2]) of the same molecule?
Its Activity is 30%.

What about the Activity (MV4-11 [3]) of the same molecule?
Its Activity is 9%.

What about the Activity (MOLM-14 [4]) of the same molecule?
The Activity was “Dose-dependent effect”.

And the inhibition [5]?
Its inhibition is “Active”.

What about the Activity (MV4-11 [6]) of the same molecule?
Its Activity is “Dose-dependent effect”.

What about the IC50 (MOLM-14 [7]) of the same molecule?
The IC50 was 2000 nM.

What about the IC50 (MV4-11 [8]) of the same molecule?
Its IC50 is 2500 nM.

What about the Activity [9] of the same molecule?
The Activity was “Non-toxic”.

What about the Activity (MV4-11 [10]) of the same molecule?
The Activity was “Active”.

What about the Activity (MOLM-13 (Homo sapiens) [11]) of the same molecule?
The Activity was “Dose-dependent effect”.

And the Activity (MOLM-13 (Homo sapiens) [12])?
The Activity was “Dose-dependent effect”.

What about the Activity (MOLM-13 (Homo sapiens) [13]) of the same molecule?
Its Activity is “Active”.

And the Activity (MOLM-13 (Homo sapiens) [14])?
The Activity was 20%.
